Measurements as given in ChEMBL document CHEMBL1142894, “Preparation of 5-aryl-3-alkylthio-l,2,4-triazoles and corresponding sulfones with antiinflammatory-analgesic activity” (Bioorg Med Chem, 2007).
Active and inactive are the calls of the source. The rule behind the calls is not given here.

Tests used:
Mus musculus [1] = assay: Antiinflammatory activity against carrageenan-induced paw edema in Swiss albino mouse assessed as swelling thickness at 100 mg/kg, po after 90 mins; type: functional
Outline: (§1)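 Oral dosing in 0.5% CMC; vehicle to controls. Then carrageenan (0.5 mg/25 ll, freshly suspended in 154 mM saline) injected into the right hind paw subplantar tissue; saline into the left paw. Right-left footpad thickness difference measured by dial gauge calliper every 90 min over 6 h. Inhibition % is relative to vehicle control. n = 6; mean ± SEM.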

Mus musculus [2] = assay: Antiinflammatory activity against carrageenan-induced paw edema in Swiss albino mouse assessed as swelling thickness at 100 mg/kg, po after 180 mins; type: functional; outline: as §1
Mus musculus [3] = assay: Antiinflammatory activity against carrageenan-induced paw edema in Swiss albino mouse assessed as swelling thickness at 100 mg/kg, po after 270 mins; type: functional; outline: as §1
Mus musculus [4] = assay: Antiinflammatory activity against carrageenan-induced paw edema in Swiss albino mouse assessed as swelling thickness at 100 mg/kg, po after 360 mins; type: functional; outline: as §1
Mus musculus [5] = assay: Inhibition of carrageenan-induced paw edema in Swiss albino mouse at 100 mg/kg, po after 90 mins relative to control; type: functional; settings: 1.5 h; outline: as §1
Mus musculus [6] = assay: Inhibition of carrageenan-induced paw edema in Swiss albino mouse at 100 mg/kg, po after 180 mins relative to control; type: functional; settings: 3 h; outline: as §1
Mus musculus [7] = assay: Inhibition of carrageenan-induced paw edema in Swiss albino mouse at 100 mg/kg, po after 270 mins relative to control; type: functional; settings: 4.5 h; outline: as §1
Mus musculus [8] = assay: Inhibition of carrageenan-induced paw edema in Swiss albino mouse at 100 mg/kg, po after 360 mins relative to control; type: functional; settings: 6 h; outline: as §1
Mus musculus [9] = assay: Antiinflammatory activity in Swiss albino mouse assessed as inhibition of carrageenan-induced paw edema at 50 mg/kg, po; type: functional
Mus musculus [10] = assay: Analgesic activity against p-benzoquinone-induced abdominal constriction in Swiss albino mouse assessed as number of writhings at 25 mg/kg, po; type: functional, Abdomen
Outline: (§2)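 Test samples given orally in 0.5% CMC; vehicle to controls. 60 min later, 2.5% (v/v) p-benzoquinone in distilled water, 0.1 ml/10 g, given i.p. Mice housed singly; writhes counted for 15 min starting 5 min after injection. Activity is % change from vehicle controls. n = 6; mean ± SEM.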

Mus musculus [11] = assay: Analgesic activity against p-benzoquinone-induced abdominal constriction in Swiss albino mouse assessed as number of writhings at 50 mg/kg, po; type: functional, Abdomen; outline: as §2
Mus musculus [12] = assay: Analgesic activity against p-benzoquinone-induced abdominal constriction in Swiss albino mouse assessed as number of writhings at 100 mg/kg, po; type: functional, Abdomen; outline: as §2
Mus musculus [13] = assay: Analgesic activity against p-benzoquinone-induced abdominal constriction in Swiss albino mouse assessed as number of writhings at 200 mg/kg, po; type: functional, Abdomen; outline: as §2
Mus musculus [14] = assay: Inhibition of p-benzoquinone-induced writhing in Swiss albino mouse at 25 mg/kg, po relative to control; type: functional
Outline: (§3)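 Mice, n = 6 per group, dosed orally with a suspension in 0.5% sodium CMC. 60 min later, 0.1 ml/10 g of 2.5% […] p-benzoquinone in distilled water given ip. Abdominal writhes counted per animal for 15 min, starting 5 min after injection. Expressed as % change in mean writhing count versus vehicle controls.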

Mus musculus [15] = assay: Inhibition of p-benzoquinone-induced writhing in Swiss albino mouse at 50 mg/kg, po relative to control; type: functional; outline: as §3
Mus musculus [16] = assay: Inhibition of p-benzoquinone-induced writhing in Swiss albino mouse at 100 mg/kg, po relative to control; type: functional; outline: as §3
Mus musculus [17] = assay: Inhibition of p-benzoquinone-induced writhing in Swiss albino mouse at 200 mg/kg, po relative to control; type: functional; outline: as §3
Mus musculus [18] = assay: Gastric-ulcerogenic effect in Swiss albino mouse assessed as lesions at 25 mg/kg, po; type: functional, organism-based; parameters: dose 25 mg/kg
Outline: (§4)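 Mice killed under deep ether anesthesia 3 h after the writhing test; the oral dose in 0.5% CMC was the one used in that test. Stomachs removed, opened along the great curvature and examined under a dissecting microscope for lesions or bleeding. Reported as ratio of ulceration; n = 6.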

Mus musculus [19] = assay: Gastric-ulcerogenic effect in Swiss albino mouse assessed as lesions at 50 mg/kg, po; type: functional, organism-based; parameters: dose 50 mg/kg; outline: as §4
Mus musculus [20] = assay: Gastric-ulcerogenic effect in Swiss albino mouse assessed as lesions at 100 mg/kg, po; type: functional, organism-based; parameters: dose 100 mg/kg; outline: as §4
Mus musculus [21] = assay: Antiinflammatory activity against carrageenan-induced paw edema in Swiss albino mouse assessed as swelling thickness at 25 mg/kg, po after 90 mins; type: functional; outline: as §1
Mus musculus [22] = assay: Antiinflammatory activity against carrageenan-induced paw edema in Swiss albino mouse assessed as swelling thickness at 25 mg/kg, po after 180 mins; type: functional; outline: as §1
Mus musculus [23] = assay: Antiinflammatory activity against carrageenan-induced paw edema in Swiss albino mouse assessed as swelling thickness at 25 mg/kg, po after 270 mins; type: functional; outline: as §1
Mus musculus [24] = assay: Antiinflammatory activity against carrageenan-induced paw edema in Swiss albino mouse assessed as swelling thickness at 25 mg/kg, po after 360 mins; type: functional; outline: as §1
Mus musculus [25] = assay: Antiinflammatory activity against carrageenan-induced paw edema in Swiss albino mouse assessed as swelling thickness at 50 mg/kg, po after 180 mins; type: functional; outline: as §1
Mus musculus [26] = assay: Antiinflammatory activity against carrageenan-induced paw edema in Swiss albino mouse assessed as swelling thickness at 50 mg/kg, po after 270 mins; type: functional; outline: as §1
Mus musculus [27] = assay: Antiinflammatory activity against carrageenan-induced paw edema in Swiss albino mouse assessed as swelling thickness at 50 mg/kg, po after 360 mins; type: functional; outline: as §1
Mus musculus [28] = assay: Antiinflammatory activity against carrageenan-induced paw edema in Swiss albino mouse assessed as swelling thickness at 200 mg/kg, po after 90 mins; type: functional; outline: as §1
Mus musculus [29] = assay: Antiinflammatory activity against carrageenan-induced paw edema in Swiss albino mouse assessed as swelling thickness at 200 mg/kg, po after 180 mins; type: functional; outline: as §1
Mus musculus [30] = assay: Antiinflammatory activity against carrageenan-induced paw edema in Swiss albino mouse assessed as swelling thickness at 200 mg/kg, po after 270 mins; type: functional; outline: as §1
Mus musculus [31] = assay: Antiinflammatory activity against carrageenan-induced paw edema in Swiss albino mouse assessed as swelling thickness at 200 mg/kg, po after 360 mins; type: functional; outline: as §1
Mus musculus [32] = assay: Inhibition of carrageenan-induced paw edema in Swiss albino mouse at 25 mg/kg, po after 90 mins relative to control; type: functional; settings: 1.5 h; outline: as §1
Mus musculus [33] = assay: Inhibition of carrageenan-induced paw edema in Swiss albino mouse at 25 mg/kg, po after 180 mins relative to control; type: functional; settings: 3 h; outline: as §1
Mus musculus [34] = assay: Inhibition of carrageenan-induced paw edema in Swiss albino mouse at 25 mg/kg, po after 270 mins relative to control; type: functional; settings: 4.5 h; outline: as §1
Mus musculus [35] = assay: Inhibition of carrageenan-induced paw edema in Swiss albino mouse at 25 mg/kg, po after 360 mins relative to control; type: functional; settings: 6 h; outline: as §1
Mus musculus [36] = assay: Inhibition of carrageenan-induced paw edema in Swiss albino mouse at 50 mg/kg, po after 90 mins relative to control; type: functional; settings: 1.5 h
Outline: (§5)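 Mice, n = 6 per group. Test agent given orally as a suspension in 0.5% sodium CMC in distilled water; controls received vehicle only. Afterwards, 0.5 mg/25 ll carrageenan in saline (154 mM NaCl) injected subplantar into the right hind paw, saline into the left. Right-minus-left footpad thickness measured by dial gauge caliper every 90 min for 6 h. Inhibition is relative to vehicle-control group means.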

Mus musculus [37] = assay: Inhibition of carrageenan-induced paw edema in Swiss albino mouse at 50 mg/kg, po after 180 mins relative to control; type: functional; settings: 3 h; outline: as §1
Mus musculus [38] = assay: Inhibition of carrageenan-induced paw edema in Swiss albino mouse at 50 mg/kg, po after 270 mins relative to control; type: functional; settings: 4.5 h; outline: as §5
Mus musculus [39] = assay: Inhibition of carrageenan-induced paw edema in Swiss albino mouse at 50 mg/kg, po after 360 mins relative to control; type: functional; settings: 6 h; outline: as §5
Mus musculus [40] = assay: Inhibition of carrageenan-induced paw edema in Swiss albino mouse at 200 mg/kg, po after 90 mins relative to control; type: functional; settings: 1.5 h; outline: as §1
Mus musculus [41] = assay: Inhibition of carrageenan-induced paw edema in Swiss albino mouse at 200 mg/kg, po after 180 mins relative to control; type: functional; settings: 3 h; outline: as §1
Mus musculus [42] = assay: Inhibition of carrageenan-induced paw edema in Swiss albino mouse at 200 mg/kg, po after 270 mins relative to control; type: functional; settings: 4.5 h; outline: as §1
Mus musculus [43] = assay: Inhibition of carrageenan-induced paw edema in Swiss albino mouse at 200 mg/kg, po after 360 mins relative to control; type: functional; settings: 6 h; outline: as §1
Mus musculus [44] = assay: Acute toxicity in Swiss albino mouse assessed as lethal effect at 25 mg/kg/day, po after 72 hrs; type: organism-based; parameters: route oral; settings: in vivo
Outline: (§6)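 Oral single dose suspended in 0.5% carboxymethylcellulose, given after a 24 h fast; food and water returned 1 h after dosing. Vehicle-only controls. Mice observed at 1 h, then once daily for 72 h, for toxic signs and mortality.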

Mus musculus [45] = assay: Acute toxicity in Swiss albino mouse assessed as lethal effect at 50 mg/kg/day, po after 72 hrs; type: organism-based; parameters: route oral; settings: in vivo; outline: as §6
Mus musculus [46] = assay: Acute toxicity in Swiss albino mouse assessed as lethal effect at 100 mg/kg/day, po after 72 hrs; type: organism-based; parameters: route oral; settings: in vivo; outline: as §6
Mus musculus [47] = assay: Acute toxicity in Swiss albino mouse assessed as lethal effect at 200 mg/kg/day, po after 72 hrs; type: organism-based; parameters: route oral; settings: in vivo; outline: as §6
Mus musculus [48] = assay: Antiinflammatory activity against carrageenan-induced paw edema in Swiss albino mouse assessed as swelling thickness at 50 mg/kg, po after 90 mins; type: functional; outline: as §1

In the case of CCS(=O)(=O)c1nc(-c2ccccc2Cl)n[nH]1, the Activity (Mus musculus [1]) is reported as 29.8 10^-2mm, the Activity (Mus musculus [2]) is reported as 33.8 10^-2mm and the Activity (Mus musculus [3]) is reported as 35 10^-2mm. For the same molecule, the Activity (Mus musculus [4]) was 38.5 10^-2mm, the inhibition in vivo at 100 mg/kg (Mus musculus [5]) was 33.4% and the inhibition in vivo at 100 mg/kg (Mus musculus [6]) was 34.4%. For the same molecule, the inhibition in vivo at 100 mg/kg (Mus musculus [7]) was 40.5%, the inhibition in vivo at 100 mg/kg (Mus musculus [8]) was 44% and the inhibition in vivo at 50 mg/kg (Mus musculus [9]) was 37.9%. For the same molecule, the Activity (Mus musculus [10]) was 38.2, the Activity (Mus musculus [11]) was 23.4 and the Activity (Mus musculus [12]) was 23.4. The Activity (Mus musculus [13]) was 45.9, the inhibition in vivo at 25 mg/kg (Mus musculus [14]) was 25.7% and the inhibition in vivo at 50 mg/kg (Mus musculus [15]) was 54.5%. For the same molecule, the inhibition in vivo at 100 mg/kg (Mus musculus [16]) was 50.5%, the inhibition in vivo at 200 mg/kg (Mus musculus [17]) was 10.7% and the Activity (Mus musculus [18]) was “Active”. The Activity (Mus musculus [19]) was “Active”, the Activity (Mus musculus [20]) was “Active” and the Activity (Mus musculus [21]) was 47.2 10^-2mm. The Activity (Mus musculus [22]) was 54.4 10^-2mm, the Activity (Mus musculus [23]) was 59.1 10^-2mm and the Activity (Mus musculus [24]) was 61.5 10^-2mm. The Activity (Mus musculus [25]) was 35.8 10^-2mm, the Activity (Mus musculus [26]) was 41.4 10^-2mm and the Activity (Mus musculus [27]) was 40.5 10^-2mm. The Activity (Mus musculus [28]) was 43.1 10^-2mm, the Activity (Mus musculus [29]) was 45.8 10^-2mm and the Activity (Mus musculus [30]) was 51.9 10^-2mm. For the same molecule, the Activity (Mus musculus [31]) was 56.5 10^-2mm, the inhibition in vivo at 25 mg/kg (Mus musculus [32]) was 11.3% and the inhibition in vivo at 25 mg/kg (Mus musculus [33]) was 8.4%. It also gave an inhibition in vivo at 25 mg/kg (Mus musculus [34]) of 8.8%, an inhibition in vivo at 25 mg/kg (Mus musculus [35]) of 14.6% and an inhibition in vivo at 50 mg/kg (Mus musculus [36]) of 31.9%. The inhibition in vivo at 50 mg/kg (Mus musculus [37]) was 39.7%, the inhibition in vivo at 50 mg/kg (Mus musculus [38]) was 36.1% and the inhibition in vivo at 50 mg/kg (Mus musculus [39]) was 43.8%. It also gave an inhibition in vivo at 200 mg/kg (Mus musculus [40]) of 18.9%, an inhibition in vivo at 200 mg/kg (Mus musculus [41]) of 22.9% and an inhibition in vivo at 200 mg/kg (Mus musculus [42]) of 19.9%. The inhibition in vivo at 200 mg/kg (Mus musculus [43]) was 21.5%, the Activity (Mus musculus [44]) was “Non-toxic” and the Activity (Mus musculus [45]) was “Non-toxic”. The Activity (Mus musculus [46]) was “Non-toxic”, the Activity (Mus musculus [47]) was “Non-toxic” and the Activity (Mus musculus [48]) was 36.2 10^-2mm.
